# Source: PubChem BioAssay (several laboratories)
# DDE Tn7 FP inh – DD(E)-Tn7 binding inhibition, primary FP screen; P02675; inhibition, % at 8.3 µM; FP displacement of FITC-Tn7 peptide from fibrin DD(E); 0% = median of compound wells per plate; 370,000 tested, 0.13% active;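 active = inhibition above the mean of compounds falling within the control limits plus 3 SD of them, cut at about 14% in these data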;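 also: 0% = plate median of compound wells and 100% = 10 µM Aha-Tn7 peptide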
#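 Test system – human fibrin DD(E) · Times – 10 min preincubation, 3 h with tracer, room temperature · Detection – fluorescence polarization of the labelled Tn7 tracer · Measure – percent inhibition normalized to high-control wells · Benchmarks – high control wells with 10 µM unlabelled Aha-Tn7 peptide (full inhibition) · Repeats – singlicate testing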
# PLCb3 inh – blocks human PLC-beta3 enzyme activity; Purified PLC-beta3, fluorogenic substrate, fluorescence; inhibition, % at 12.2 µM; Q01970; 370,000 tested, 0.18% active;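 also: 0% = median of compound wells on plate and 100% = full blocker control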
# CendR NRP1 mod – modulators of CendR peptide binding to human neuropilin-1; O14786; FAM-RPARPAR peptide binding to NRP-1, fluorescence polarization; inhibition, % at 25 µM; 360,000 tested, 0.85% active;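 active = inhibition or corrected inhibition above about 18%, plus a signal ratio from 0.5 to 1.5, limit read from the data, passing the limit was not always enough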
# PLC-gamma1 inh – PLC-gamma1 (human) inhibition, primary screen; P19174; purified PLC-gamma1, fluorogenic substrate, fluorescence; inhibition, % at 12.2 µM; 370,000 tested, 0.84% active; in the data active = inhibition above about 9.5%
# DDE Tn6 FP inh – DD(E)-Tn6 binding inhibition, primary FP screen | inhibition, % at 8.3 µM | AID 720509 | 370,000 tested, 0.21% active | Fibrin DD(E) TRITC-Tn6 fluorescence polarization displacement;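 active = inhibition above a per-campaign cutoff: mean of compounds within control limits plus 3 SD, cut at about 15% in these data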;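 also: 0% = median of all compound wells on the plate and 100% = blocking peptide control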
# KLK7 zymogen act – activators of human kallikrein-7 zymogen; purified proKLK7, EDANS-DABCYL substrate fluorescence; 100% is mature enzyme control, 0% vehicle; activation, % at 7 µM; 370,000 tested, 0.9% active;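 active = activation above the mean of all tested compounds plus 3 SD, computed per campaign excluding outliers beyond control limits, cut at about 13% in these data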
# Target sequence (P49862 whole entry, looked up): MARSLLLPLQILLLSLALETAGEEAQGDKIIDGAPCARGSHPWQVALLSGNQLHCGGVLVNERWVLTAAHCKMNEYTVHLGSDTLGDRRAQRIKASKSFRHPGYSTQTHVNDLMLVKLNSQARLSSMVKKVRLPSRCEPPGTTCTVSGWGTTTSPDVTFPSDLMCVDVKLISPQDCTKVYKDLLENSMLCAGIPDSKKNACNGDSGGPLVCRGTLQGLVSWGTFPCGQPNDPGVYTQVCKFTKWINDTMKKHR
# PLCg1 ctr – PLC-gamma1 inhibition, counter-screen for PLC-beta3 hits | purified PLC-gamma1, fluorogenic substrate, fluorescence | AID 743258 | 3,300 tested, 3.1% active | inhibition, % at 12.3 µM | shares compounds with PLC-gamma1 inh; in the data active = inhibition above about 9.5%
# PLCbeta3 conf – human PLC-beta3 inhibition, confirmation; shares compounds with PLC-gamma1 inh; purified PLC-beta3, fluorogenic substrate fluorescence; inhibition, % at 12.3 µM; 3,300 tested, 1% active
# * marks the source's active call; other numbers are inactive results; i = inactive; x = not tested or not shown. Hits are enriched below; roughly 3% of the tested compounds scored in any of these assays. Rule as the data show it, unless noted: active = inhibition above about 11%; inactive = the rest.
SMILES,DDE Tn7 FP inh,PLCb3 inh,CendR NRP1 mod,PLC-gamma1 inh,DDE Tn6 FP inh,KLK7 zymogen act,PLCg1 ctr,PLCbeta3 conf
COC(=O)[C@H](C)NC(=O)/C=C/c1ccc(OC)cc1,-5,10,-11,9.8*,-1,0,7,3
CC(C)(C)NC(=O)c1cccc2c1OC(C)(C)C2,-4,-6,0,16*,-14,0,-2,-1
CCCCCn1c(C(C)NC(=O)CCC)nc2ccccc21 (configuration not stated),1,14*,-4,7,-1,0,-6,-1
Cc1ccc(C2=CC(c3cccs3)n3nnnc3N2)cc1 (configuration not stated),4,-24,-12,-18,-1,0,x,x
CCOc1cccc(CNCCO)c1OCc1ccc(Cl)cc1Cl,-4,4,-6,6,-4,1,x,x
CCC[C@H]1[C@@H](N(C)Cc2ccccc2)CC[C@@]23CCCN2C(=O)CCC[C@@H]13,-2,0,x,4,-9,x,x,x
C=CCn1c(SCc2cccc(OC)c2)nnc1-c1ccncc1,2,0,0,12*,0,0,0,-3
Cn1nc(-c2ccccn2)nc2c(=O)n(C)c(=O)nc1-2,5,-9,28*,51*,4,-4,32*,-12
CC(C)Oc1ccc(C(=O)Nc2ccc(NC(=O)c3ccco3)c(Cl)c2)cc1,4,15*,13,-2,6,0,-23,-1
Cn1c(=O)c2cc(S(=O)(=O)N3CCN(c4ccccc4Cl)CC3)ccc2n(C)c1=O,-3,0,x,0,0,0,x,x
OCCOCCn1c(C(CO)Nc2nc(-c3ccc(Cl)cc3)cs2)nc2ccccc21 (configuration not stated),9,-4,1,-3,8,0,x,x
Cc1ccccc1CN1CCCCC(NC(=O)c2ccccc2F)C1=O (configuration not stated),3,2,x,0,6,0,x,x
CCCC(=O)Nc1ccc2c(c1)C(=O)N(C)[C@H]1CC[C@@H](CC(=O)OC)O[C@@H]1CO2,1,2,x,1,-2,1,x,x
COc1ccc(C(=O)N(C)[C@H]2C[C@H]3c4[nH]c5cccc(-c6ccccc6)c5c4CCN3C[C@H]2[C@H](C)O)cc1,0,-272,x,-261,-11,-8,x,x
O=C(CCN1C(=O)/C(=C\c2ccco2)SC1=S)Nc1ccc(C(=O)O)c(O)c1,2,-7,-130,37*,-3,0,14*,-25
Cc1ccccc1Cn1c(=O)c2c(nc3n2CCN3Cc2ccco2)n(C)c1=O,5,7,0,11*,3,0,-3,1
CCOC(=O)CC[C@H]1CC[C@]2(CCCN(C(=O)c3ccno3)C2)O1,2,-3,x,-1,-2,-1,x,x
CCOc1ccc(N(CC(=O)NC2CCCC2)C(=O)CCC(=O)Nc2ccccn2)cc1,-5,1,4,1,-12,1,x,x
C=C(C)[C@@H]1CC[C@]2(C(=O)O)CC[C@]3(C)C(CCC4[C@@]5(C)CC[C@H](O)C(C)(C)C5CC[C@]43C)C12 (some centres not stated),-1,7,-4,9.5*,0,0,-3,-1
CCN(CC)c1ccc2c(C)c(Cl)c(=O)oc2c1,1,i,-2,i,7,10,x,x
CN(C)CCCNC(=O)c1cccc(-c2ccc3nccn3c2)c1,7,0,-5,0,1,-1,x,x
C=CCC[C@@H](Cc1ccc(F)cc1)C(=O)OC[C@H](Cc1c[nH]c2ccccc12)NC(=O)[C@@H](CC=C)CC(=O)N[C@@H](CO)Cc1ccccc1,-3,6,8,10*,-4,2,-7,-4
CCN(CC)c1ccc(C=Nn2c(C)nnc2C)cc1,-4,3,x,6,3,0,x,x
COc1ccc(NC(=O)N2CCC(N(C)CCC(C)C)CC2)cc1OC,2,5,x,-1,4,0,x,x
Cc1ccc(C(C(=O)NC2CCCCC2)N(Cc2ccco2)C(=O)C2COc3ccccc3O2)o1 (configuration not stated),2,-4,-1,9.6*,1,0,9,1
SMILES,DDE Tn7 FP inh,PLCb3 inh,CendR NRP1 mod,PLC-gamma1 inh,DDE Tn6 FP inh,KLK7 zymogen act,PLCg1 ctr,PLCbeta3 conf
CCC(C(=O)NC1CCCC1)N(Cc1ccco1)C(=O)Cn1nnc(-c2ccc(C)cc2)n1 (configuration not stated),-8,2,8,-3,-5,0,x,x
COc1ccc(NC(=O)CN2CCC(C)CC2)cc1,9,9,-3,12*,-4,0,-6,-2
C[C@H](O)[C@@H]1CN2CCc3c([nH]c4ccccc34)[C@@H]2C[C@@H]1N(C)C(=O)Nc1cc(Cl)cc(Cl)c1,-2,-256,-23,-167,-3,4,x,x
O=C(c1cc2c(=O)n3ccccc3nc2s1)N1CCN(c2cccc(Cl)c2)CC1,-4,-88,8,-69,2,-1,x,x
NC1=NC(=O)/C(=C/c2cccs2)S1,-1,2,14,15*,1,0,2,3
CCCNC(=O)c1cc(C2CCCCN2C(=O)c2cc(OC)c(C)c(OC)c2)on1 (configuration not stated),2,0,-16,3,-6,0,x,x
CC(=O)Nc1cccc(C(=O)OC(C)C(=O)N2CCc3ccccc32)c1 (configuration not stated),0,0,2,2,-2,0,x,x
C=CCCC(=O)N1CCCC(Cc2cccc(Cl)c2)(C(=O)OCC)C1 (configuration not stated),-4,2,9,12*,-8,0,-3,-7
O=c1[nH]c2ccccc2c(=O)c2ccccc12,-1,-90,2,-64,-5,3,x,x
c1ccc(-c2cc(-c3nc4ccccc4[nH]3)c3ccccc3n2)cc1,-2,i,6,i,-15,-29,x,x
Clc1ccc(CSc2nnc(NC3=NCCCCC3)s2)cc1,3,11*,1,5,-1,1,-3,2
CCC(=O)N1CCc2cc(Br)c(S(=O)(=O)N3CCC(C(=O)NC(C)(C)C)CC3)cc21,5,2,x,-3,0,0,x,x
Cc1nn(-c2ccc(Cl)c(Cl)c2Cl)c(=O)c2ccccc12,1,5,1,11*,1,0,2,4
O=C(Nc1ccc2nn(-c3ccccc3)nc2c1)c1ccc2c(c1)OCCO2,-4,-31,-5,-24,-4,-12,x,x
